An excerpt weighted towards active compounds, which were near 3% of everything screened.
HTR1E agonist – activates the human 5-HT1E serotonin receptor; CHO 5-HT1E Ga15 NFAT-bla reporter, FRET; 0% DMSO wells, 100% control agonist wells; P28566; 65,000 compounds, 0.69% hits; activation, % at 6 µM;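 active = activation above a set limit, the screen-wide mean activation plus 3 SD, cut at about 8.5% in these data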;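 note: 100% = positive control agonist at 1 µM giving full maximal response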
5HT1E antag – 5-HT1E (human) receptor antagonism | P28566 | CHO 5-HT1E Ga15 NFAT-bla reporter, FRET, antagonist | inhibition, % at 6 µM | 65,000 compounds, 0.99% hits | AID 571;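 active = inhibition above a set limit, the mean inhibition across every tested compound plus 3 SD, cut at about 29% in these data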;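 note: signal is the 460 over 535 nm emission ratio of beta-lactamase substrate; 0% = agonist plus DMSO wells and 100% = wells without agonist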
HTR1A agonist – activates the human 5-HT1a serotonin receptor; P08908; CHO 5-HT1a Ga15 NFAT-bla reporter, FRET ratio; 0% basal, 100% maximal reference agonist; activation, % at 10 µM; 65,000 compounds, 0.56% hits; AID 567;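 active = activation above the screen-wide mean activation plus 3 SD, cut at about 19% in these data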;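 note: 0% = DMSO wells and 100% = 5-CT at EC100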
5-HT1A blocker – 5-HT1a (human) receptor antagonism; P08908; CHO 5-HT1a Ga15 NFAT-bla reporter, antagonist mode; inhibition, % at 10 µM; 62,000 compounds, 0.68% hits; AID 612;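 active = inhibition above the mean of all tested compounds plus 3 SD, cut at about 43% in these data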;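 note: receptor stimulated by 5-CT agonist at 100 nM near EC80; beta-lactamase reporter measured by ratiometric fluorescence of a cleavable substrate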
S1P3 agonist – S1P3 (human) receptor agonism; Q99500; S1P3 NFAT-BLA reporter cells, FRET ratio; relative to 1 µM S1P, basal subtracted; activation, % at 4.5 µM; 60,000 compounds, 0.1% hits; AID 373;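 active = activation above the screen-wide mean plus 3 SD, cut at about 4.5% in these data, passing the limit was not always enough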
Target sequence (Q99500 whole entry, looked up): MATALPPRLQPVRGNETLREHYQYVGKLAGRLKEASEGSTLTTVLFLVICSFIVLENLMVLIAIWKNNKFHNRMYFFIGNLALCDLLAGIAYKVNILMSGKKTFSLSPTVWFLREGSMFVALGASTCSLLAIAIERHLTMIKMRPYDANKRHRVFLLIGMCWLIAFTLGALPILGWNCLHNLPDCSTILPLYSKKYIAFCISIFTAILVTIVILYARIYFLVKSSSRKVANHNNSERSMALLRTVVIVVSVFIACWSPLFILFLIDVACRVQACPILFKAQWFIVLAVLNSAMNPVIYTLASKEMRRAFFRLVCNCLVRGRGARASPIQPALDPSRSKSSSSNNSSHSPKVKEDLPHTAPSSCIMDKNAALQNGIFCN
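Benchmarks: high control 1 µM S1P / System: stable CHO line with human S1P3, Gα16, NFAT-BLA reporter / Dosing: single compound concentration, 4.5 µM final / Timing: 4 h compound at 37 °C, 2 h substrate at RT / Measured by: FRET β-lactamase substrate fluorescence, excitation 405 nm, 460/535 nm emission ratio, background-subtracted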
S1P1 ag pot – activates or potentiates agonism at human S1P1 receptor. P21453. S1P1 CRE-bla cells, forskolin, beta-lactamase FRET, potentiator mode; S1P1 agonist co-added at EC20, 2 nM; 100% = saturating reference agonist, 0% = basal. activation, % at 9.5 µM. 56,000 compounds, 0.57% hits. AID 449;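 active = activation above a cutoff set at the mean activation of all tested compounds plus 3 SD, cut at about 54% in these data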;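 note: forskolin at 4 µM as EC80 and the EC20 agonist is SEW2871; 100% = SEW2871 at its EC100 plus forskolin at EC80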
* hit, by the source's call; . = no result given.

SMILES	HTR1E agonist	5HT1E antag	HTR1A agonist	5-HT1A blocker	S1P3 agonist	S1P1 ag pot
CCN(CC)CCOC(=O)c1cccc(Cl)c1	2.0	6.3	-4.1	16.7	-1.6	-4.7
CCOC(=O)c1ccc(N=c2sc(C(=O)OC)cc(=O)n2Cc2ccco2)cc1	0.3	11.9	-2.1	29.8	-1.4	31.2
COc1ccc2c(c1)C(=O)N(c1ccccc1OC)C(=O)C2(C)C	-0.1	9.6	-0.8	-0.7	-0.3	3.4
CC1CN(C(=O)c2ccc(COCC(F)(F)F)o2)CC(C)O1 (configuration not stated)	-0.6	-6.8	0.2	1.7	-0.8	-3.9
Cc1onc(-c2ccccc2)c1C(=O)Nc1cc(C(F)(F)F)ccc1N1CCOCC1	-0.1	40.5*	-4.1	26.3	-1.1	6.3
Cc1ccc(S(=O)(=O)C(C#N)c2nc3ccccc3nc2N2CCCCC2)cc1 (configuration not stated)	1.1	-7.4	2.8	3.2	.	.
COc1ccccc1Oc1ccc2c(c1)C(=O)N(c1ccc(O)cc1)C2=O	0.7	-3.4	-2.9	-1.4	-0.7	111.5*
CCOc1nc(C)ccc1-c1noc(-c2ccncc2)n1	-0.4	8.0	-0.5	-12.4	0.8	56.1*
COc1ccccc1N1CCN(C(=O)c2ccc(S(=O)(=O)N3CCCCCC3)cc2)CC1	-0.5	5.5	0.0	9.6	-1.2	-6.3
Cc1cc(N2CCOCC2)nc(NCc2ccccc2)n1	-0.1	32.6*	-3.7	3.6	-2.2	58.9*
c1cnc(N2CC[N+]3(CCCC3)CC2)nc1	0.3	0.9	-0.5	1.0	-0.4	6.9
Cc1nnc(SCC2CCCO2)n1-c1ccccc1 (configuration not stated)	0.6	9.6	-1.4	8.7	-0.4	-5.7
COc1ccc(Nc2nc(C)cc(C)c2C(N)=O)c(OC)c1	0.3	-11.0	0.6	-5.8	-0.2	9.7
CCOC(=O)CC1=C(C(=O)OCC)C(c2ccc(C)o2)C(C#N)=C(N)O1 (configuration not stated)	-0.8	35.0*	-0.3	52.6*	-1.3	17.6
CCCCOc1ccccc1NC(=O)CSc1nnnn1C(C)(C)C	-0.1	3.6	-2.2	4.0	0.8	-17.3
O=C(Cc1coc2ccc3ccccc3c12)N1CCN(c2ncccn2)CC1	-0.1	6.0	-4.4	-6.6	0.0	-16.5
CCn1c(SCC(=O)Nc2nc3ccccc3s2)nc2c(c1=O)SC(C)C2 (configuration not stated)	-0.7	-10.6	0.4	-16.1	-0.1	46.3
O=C(c1ccc2c(c1)OCCO2)C1CCN(S(=O)(=O)c2ccc(F)cc2)CC1	0.0	13.9	-1.0	2.8	-1.6	5.6
c1ccc2c(N3CCCC3)nc(-c3ccncc3)nc2c1	1.1	0.2	0.8	4.9	-0.1	-24.4
COc1ccccc1-c1cc(C(F)(F)F)nc(S(=O)(=O)CCCC(=O)NC(C)C)n1	4.6	48.0*	-1.3	39.8	1.0	-13.2
Cc1ccc2nc(C(F)(F)F)c(C#N)c(N)c2c1	-1.3	34.7*	-0.8	.	-3.7	64.0*
CCN(CC)c1ccc2cc(-c3nc4ccccc4[nH]3)c(=O)oc2c1	-0.4	49.2*	-6.4	26.8	-2.6	26.5
CN1C(=O)CC(N2CCN(c3ccc(Cl)c(Cl)c3)CC2)C1=O (configuration not stated)	0.2	40.0*	4.3	.	-5.2	-1.2
COc1ccc(CCN2CC34C=CC(O3)C(C(=O)NCc3ccccc3)C4C2=O)cc1OC (configuration not stated)	1.2	-0.5	-1.6	-6.1	.	.
N#Cc1nc(COc2ccc(Cl)cc2)oc1NCc1ccc2c(c1)OCO2	-0.6	3.1	-0.8	51.7*	.	.
SMILES	HTR1E agonist	5HT1E antag	HTR1A agonist	5-HT1A blocker	S1P3 agonist	S1P1 ag pot
CCN(CC)c1ccc2cc(-c3nc4ccccc4n3C)c(=O)oc2c1	6.8	81.8*	16.5	53.8*	0.1	37.7
CCOc1cc(S(=O)(=O)NC2CCCC2)ccc1Cl	15.1*	-2.8	0.1	-9.8	-1.7	.
CCCSc1nc(N2CCOCC2)c2c(c1C#N)CCCC2	0.9	7.8	0.3	.	23.2*	59.3
CCOC(=O)c1c(NC(=O)CSc2nc3cccnc3n2C)sc(C(C)=O)c1C	2.4	43.3*	-0.4	17.2	-0.3	-29.8
Cn1c(=O)c2c(nc(CN3CCOCC3)n2CC(O)CO)n(C)c1=O (configuration not stated)	-1.0	-2.3	5.4	3.2	-0.3	1.1
Cc1ccc(Nc2nc(C)c(CCC(C)C)c(=O)[nH]2)cc1	1.3	-2.5	-3.7	-9.1	-0.9	8.1
COc1ccc(C(=O)COC(=O)CN2C(=O)NC(C)(C)C2=O)cc1OC	0.2	-11.8	-0.2	-10.4	0.5	-35.5
CN(C)CCNC(=O)C(C(=O)c1ccc(F)cc1)n1ccccc1=O (configuration not stated)	1.2	0.3	120.0*	3.8	-1.6	-4.1
Cc1cccc(N2CCN(C(=O)c3ccc(CS(=O)(=O)c4ccccc4C)o3)CC2C)c1 (configuration not stated)	0.3	39.5*	1.1	45.6*	-1.8	6.4
CC(=O)C1=C(C)NC(SCC(=O)c2ccc(Cl)c(Cl)c2)=C(C#N)C1c1ccco1 (configuration not stated)	-0.6	20.7	-2.5	12.7	0.0	25.0
N#C/C(C(=O)NCc1ccco1)=C1/SC(Cc2ccc(F)cc2)C(=O)N1c1ccccc1 (configuration not stated)	-1.0	0.3	-1.4	.	-3.4	3.3
Cc1ccc2[nH]c3c(N4CCCCCC4)ncnc3c2c1	-0.4	31.9*	1.9	.	-3.8	96.9*
Cc1ccc(-c2nnn(CCC(=O)NC3CCCC3)n2)cc1	-0.3	1.1	-2.6	13.2	-0.5	-20.4
COc1ccc(S(=O)(=O)N2CCCC(C(=O)NCc3ccncc3)C2)cc1 (configuration not stated)	-0.4	-5.1	-1.4	-13.7	-0.6	6.5
O=c1c2cc(N3CCOCC3)ccc2[nH]c(=S)n1CCCN1CCCC1	9.6*	-7.8	-0.8	4.0	.	.
CCOc1ccc(-c2nc(-c3ccccc3C)no2)cc1	-0.3	-8.1	0.4	-1.7	-0.9	109.5*
c1csc(CCNc2ncnc3sc4c(c23)CCC4)c1	0.6	16.5	2.9	32.2	-2.4	152.8*
Cn1c(Cl)nc2c1c(=O)n(Cc1cccc(Br)c1)c(=O)n2C	-0.8	3.6	36.3*	.	-4.0	20.3
c1ccc(-c2ccc(-c3nc(-c4cccnc4)no3)cc2)cc1	-0.6	-0.1	-2.8	-39.5	-1.0	81.5*
c1ccc(Cn2nnc3c(N4CCc5ccccc5C4)ncnc32)cc1	0.5	4.1	95.5*	-6.9	0.0	-4.8
